Source: PMC12443483 (Journal of the American Chemical Society, 2025)
Values joined by “and” are separate entries in the source; they are usually repeats but may differ in a detail not shown here. Identical values can stand only once.

Columns and labels:
αS/pLK condensates = assay: CLSM staining of αS/pLK LLPS condensates relative to αS fibrils; details: αS 100 μM / pLK 0.25 mg/mL, LLPS buffer
Procedure, shortened: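 Condensates of αS (100 μM) and poly-L-lysine (0.25 mg/mL), doped with 5% Acd-labelled αS (position 94) and 5% FITC-poly-L-lysine, stained and imaged by confocal microscopy. Channels: Acd 430–480 nm (Ex 405 nm); FITC 500–540 nm; probe Ex 561 nm, Em 570–620 or 630–680 nm. Probe intensity in condensates was divided by that with αS fibrils. Buffer: HEPES/NaCl/TCEP pH 7.4 with 15% PEG-8000, room temperature. SD of >3 measurements.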

[1] = Photophysical characterization by absorption and fluorescence spectroscopy; assay type: physicochemical; details: for Absorbance λabs (maximum absorption wavelength) / Emission λem (maximum emission wavelength) / ε (molar absorption coefficient at maximum absorption wavelength): 25 μM probe in CH3CN/PBS pH 7.4; for Stokes Shift: difference between λabs and λem, CH3CN/PBS pH 7.4
Procedure, shortened: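 Probe at 25 μM final in CH3CN/PBS (50:50 v/v), pH 7.4. Absorption and emission spectra were recorded, with excitation at each probe's absorption maximum. ε was taken at the absorption maximum, and Stokes shift as the absorption–emission maximum difference. Quantum yield (error limit ±5) was measured in this mixture and also in CH3CN.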

PDD-derived AFs = PDD-derived AFs (Homo sapiens, UniProt P37840); assay: Fluorescence with amplified fibrils; assay type: binding; details: 1 μM probe, 1 μM AFs, average of three PDD patients
Procedure, shortened: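 Probe (1 μM) was mixed with amplified fibrils (1 μM) or brain lysates from three PDD patients, and the averages are shown. Ex/Em was set per probe: 463/580 or 484/620 nm, with ThT reference at 450/482 nm. Fold change is after subtracting free probe fluorescence in PBS. Error bars are SD of 3 measurements.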

αS fibrils [2] = target: T1, αS fibrils (Homo sapiens, UniProt P37840); assay: Concentration-dependent binding λem and local dielectric constant on αS fibrils; details: for Dielectric constant of local environment of probe bound to αS fibrils: calculated from fits of λem in solvents, 581 nm for 3c, 617 nm for 4a
αS monomer = αS monomer (Homo sapiens, UniProt P37840); assay: Fluorescence with TMAO-induced αS misfolding/oligomers; assay type: biochemical
Procedure, shortened: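 Monomeric αS (50 μM) was exposed to trimethylamine N-oxide at 2, 4 or 6 M to induce misfolding or oligomers, then probe fluorescence was read. Fold change is relative to free probe in Tris buffer containing the same TMAO concentration.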

αS fibrils [3] = target: T1, αS fibrils; assay: Turn-on fluorescence upon binding to αS fibrils; details: for Brightness increase upon binding to αS fibrils / Emission wavelength upon binding to αS fibrils: 10 μM probe, 50 μM αS fibrils; for Fluorescence lifetime (τ) upon binding to αS fibrils: bound to αS fibrils
Procedure, shortened: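 Emission spectra of 10 μM probe were recorded with 50 μM αS monomer or fibrils. Samples were also photographed under a 365 nm hand-held UV lamp.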

[4] = Viscosity sensitivity: fluorescence in ethylene glycol/glycerol mixtures; assay type: physicochemical; details: EG/G mixtures 16 to 851 cP; for Viscosity sensitivity χ2: second-order polynomial regression, 25 μM probe
Procedure, shortened: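 Fluorescence was measured in ethylene glycol/glycerol mixtures spanning 16–851 cP; the two solvents were chosen for closely matched dielectric constants, to minimise polarity effects. χ2 was derived from second-order polynomial regression of intensity against viscosity.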

[5] = Polarity sensitivity: emission across solvents with varying dielectric constants; assay type: physicochemical; details: for Polarity sensitivity: λem versus solvent dielectric constant; for Emission wavelength range (solvatochromism): depending on solvent polarity
tau fibrils = assay: Amyloid selectivity: turn-on with αS fibrils relative to tau fibrils; assay type: binding; details: 1 μM probe
αS = αS (Homo sapiens, UniProt P37840); assay: Monitoring αS aggregation over prolonged agitation; assay type: biochemical; details: PBS buffer, 37 °C; for Detection of early αS aggregation species (misfolding, oligomers/protofibrils): 0–40 hours
αS/Tau0N4R condensates = assay: CLSM staining of αS/tau condensates relative to αS fibrils; details: 80 μM αS / 40 μM tau, LLPS buffer
Aβ1–42 fibrils = assay: Amyloid selectivity: turn-on with αS fibrils relative to Aβ1–42 fibrils; assay type: binding; details: 1 μM probe
[6] = Temperature dependence of fluorescence in methanol/glycerol mixtures; assay type: physicochemical
Procedure, shortened: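 Fluorescence of 25 μM probe was measured in methanol/glycerol mixtures of varying viscosity at 25 and 42 °C. Fluorescence fold change was plotted against viscosity.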

αS fibrils [7] = target: T1, αS fibrils; assay: Competition binding studies with ThT, Ex6 and BF2846 on αS fibrils; details: for Competition with ThT: some ThT emission remained at saturating concentrations
αS fibrils [8] = target: T1, αS fibrils; assay: Binding affinity; details: for Kd: read-out: Dissociation constant (Kd), probe 10 nM–10 μM with 100 μM αS fibrils
Tau0N4R condensates [9] = target: Tau0N4R condensates (Homo sapiens, UniProt P10636); assay: CLSM staining of Tau0N4R condensates with and without αS; details: 40 μM Tau0N4R without αS, 630–680 nm channel
Chain of Tau0N4R condensates (Homo sapiens, UniProt P10636) (P10636 2-383 isoform P10636-6): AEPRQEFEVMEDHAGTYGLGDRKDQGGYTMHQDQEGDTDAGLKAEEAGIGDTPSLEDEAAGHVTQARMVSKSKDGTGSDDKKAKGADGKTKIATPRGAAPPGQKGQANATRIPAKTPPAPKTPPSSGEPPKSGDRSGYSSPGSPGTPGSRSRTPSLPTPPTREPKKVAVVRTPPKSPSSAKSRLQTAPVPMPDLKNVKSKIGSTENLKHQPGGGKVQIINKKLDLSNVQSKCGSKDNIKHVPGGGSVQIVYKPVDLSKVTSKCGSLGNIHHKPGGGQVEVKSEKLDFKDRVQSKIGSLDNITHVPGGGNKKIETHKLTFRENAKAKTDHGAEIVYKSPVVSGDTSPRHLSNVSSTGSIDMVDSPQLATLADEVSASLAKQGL
Procedure, shortened: (§1)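 Confocal imaging of 40 μM Tau0N4R condensates, with or without 80 μM αS, doped with 5% AF488-labelled Tau0N4R. Buffer: 20 mM HEPES, 150 mM NaCl, 1 mM TCEP, pH 7.4, 15% PEG-8000, room temperature. Probe read at Ex 561 nm, Em 630–680 nm; AF488-tau at Ex 488 nm, Em 500–540 nm. Error bars are SD of >3 measurements.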

Tau0N4R condensates [10] = assay: as above; details: 40 μM Tau0N4R with or without 80 μM αS
Procedure, shortened: as §1

[11] = 2 M TMAO, 50 μM αS monomer, 10 μM probe
[12] = 4 M TMAO, 50 μM αS monomer, 10 μM probe
[13] = 6 M TMAO, 50 μM αS monomer, 10 μM probe

| Structure (SMILES) | Absorbance λabs (maximum absorption wavelength) [1] | Emission λem (maximum emission wavelength) [1] | ε (molar absorption coefficient at maximum absorption wavelength) [1] | Fluorescence QY ([1]; CH3CN/PBS pH 7.4, 25 μM) | Stokes Shift [1] | Fluorescence QY ([1]; in CH3CN) | Fluorescence with PDD-derived AFs compared to unamplified lysate (PDD-derived AFs) | λem as probe concentration increased (αS fibrils [2]; bound to αS fibrils) | Dielectric constant of local environment of probe bound to αS fibrils (αS fibrils [2]) | λem with αS/TMAO (αS monomer; 4 M TMAO) | λem with αS/TMAO (αS monomer; 6 M TMAO) | Brightness increase upon binding to αS fibrils (αS fibrils [3]) | Emission wavelength upon binding to αS fibrils (αS fibrils [3]) | Fluorescence lifetime (τ) upon binding to αS fibrils (αS fibrils [3]) | Fluorescence intensity change with viscosity [4] | Viscosity sensitivity χ2 [4] | Polarity sensitivity [5] | Staining efficiency: probe intensity ratio αS/pLK condensates to αS fibrils (αS/pLK condensates) | Turn-on for αS fibrils relative to tau fibrils (tau fibrils) | Staining: probe intensity ratio αS/Tau condensates to αS fibrils (αS/Tau0N4R condensates) | other results |
| --- | --- | --- | --- | --- | --- | --- | --- | --- | --- | --- | --- | --- | --- | --- | --- | --- | --- | --- | --- | --- | --- |
| CNc1ccc(/C=C/c2c(C)c(=O)n3c(=O)c(C)c(C)n23)cc1 [3b] | 399 nm | 591 nm | 26400 M⁻¹ cm⁻¹ | 0.5% | 192 nm | 2.0% |  |  |  |  |  |  |  |  | 4.68 fold | 0.7 ×10^−3 | 30.7 |  |  |  | Emission wavelength range (solvatochromism) [5]: 486–640 nm |
| Cc1ccc2c(c1)sc(-c1ccc(N(C)C)cc1)[n+]2C [ThT, Thioflavin-T, reference compound] |  |  |  |  |  |  | failed to distinguish AFs from lysate |  |  |  |  |  |  |  |  |  |  | 0.15 fold |  | 0.34 fold | Detection of early αS aggregation species (misfolding, oligomers/protofibrils) (αS): only tracking mature fibrils |
| Cc1c(C)n2c(/C=C/c3ccc(N)cc3)c(C)c(=O)n2c1=O [3a] | 385 nm | 583 nm | 30800 M⁻¹ cm⁻¹ | 0.7% | 198 nm | 1.5% |  |  |  |  |  |  |  |  | 5.4 fold | 1.0 ×10^−3 | 26.7 |  |  |  | Fluorescence change between 25 °C and 42 °C [6]: 2.14 fold |

Further lines, with some results ahead:

| Absorbance λabs (maximum absorption wavelength) [1] | Emission λem (maximum emission wavelength) [1] | ε (molar absorption coefficient at maximum absorption wavelength) [1] | Fluorescence QY ([1]; CH3CN/PBS pH 7.4, 25 μM) | Stokes Shift [1] | Fluorescence QY ([1]; in CH3CN) | Fluorescence with PDD-derived AFs compared to unamplified lysate (PDD-derived AFs) | λem as probe concentration increased (αS fibrils [2]; bound to αS fibrils) | Dielectric constant of local environment of probe bound to αS fibrils (αS fibrils [2]) | λem with αS/TMAO (αS monomer; 4 M TMAO) | λem with αS/TMAO (αS monomer; 6 M TMAO) | Brightness increase upon binding to αS fibrils (αS fibrils [3]) | Emission wavelength upon binding to αS fibrils (αS fibrils [3]) | Fluorescence lifetime (τ) upon binding to αS fibrils (αS fibrils [3]) | Fluorescence intensity change with viscosity [4] | Viscosity sensitivity χ2 [4] | Polarity sensitivity [5] | Structure (SMILES) | Staining efficiency: probe intensity ratio αS/pLK condensates to αS fibrils (αS/pLK condensates) | Turn-on for αS fibrils relative to tau fibrils (tau fibrils) | Staining: probe intensity ratio αS/Tau condensates to αS fibrils (αS/Tau0N4R condensates) | other results |
| --- | --- | --- | --- | --- | --- | --- | --- | --- | --- | --- | --- | --- | --- | --- | --- | --- | --- | --- | --- | --- | --- |
| 418 nm | 604 nm | 30400 M⁻¹ cm⁻¹ | 0.5% | 186 nm | 7.3 ± 0.3% and 7.3% | 2.4 fold | 575 to 581 nm | 35.9 | 566 nm | 560 nm | 476 fold | 580 nm | 2.27 ns | 3.82 fold | 0.6 ×10^−3 | 32.1 | Cc1c(C)n2c(/C=C/c3ccc(N(C)C)cc3)c(C)c(=O)n2c1=O [3c] | 0.68 fold | 2.8 fold | 0.37 fold | λem shift as concentration increased (αS fibrils [2]; bound to αS fibrils): 6 nm; Detection of early αS aggregation species (misfolding, oligomers/protofibrils) (αS): unable to detect changes within 20 h; Turn-on for αS fibrils relative to Aβ1–42 fibrils (Aβ1–42 fibrils): 5.2 fold; Fluorescence change between 25 °C and 42 °C [6]: 2.48 fold; Displacement of probe fluorescence by BF2846 (Site B binder) (αS fibrils [7]): partially displaced; Displacement of probe fluorescence by Ex6 (Site A binder) (αS fibrils [7]): not displaced; Competition with ThT (αS fibrils [7]): competed with the promiscuous binder ThT; Kd (αS fibrils [8]): 1450 ± 430 nM |
| 436 nm | 640 nm | 36700 M⁻¹ cm⁻¹ | 0.6% | 204 nm | 13.5% | 2.6 fold | 617 to 618 nm | 27.6 | 606 nm | 601 nm | 383 fold | 620 nm | 1.27 ns | around 3 fold |  | ~ 31.5 | Cc1c(C)n2c(/C=C/C=C/c3ccc(N(C)C)cc3)c(C)c(=O)n2c1=O [4a] | 1.11 fold | 11 fold | 1.12 fold | λem with αS/TMAO (αS monomer; 2 M TMAO): 604 nm; Sensitivity (turn-on) relative to 3c (αS monomer; [11]): 2.2 fold; Sensitivity (turn-on) relative to ThT (αS monomer; [11]): 3.1 fold; Sensitivity (turn-on) relative to 3c (αS monomer; [12]): 2.9 fold; Sensitivity (turn-on) relative to ThT (αS monomer; [12]): 5.2 fold; Turn-on relative to 2a (so in the source) (αS monomer; [13]): 1.2 fold; Turn-on relative to ThT (αS monomer; [13]): 1.5 fold; λem shift ([5]; across solvents with dielectric constants from 2.38 to 8.93): 64 nm; Emission wavelength range (solvatochromism) [5]: 486–640 nm; Staining of tau-only condensates (Tau0N4R condensates [9]): minimal staining; Fluorescence in αS-containing tau condensates compared to tau-only condensates (Tau0N4R condensates [10]): 3.8 fold; Increase in fluorescence intensity within 20 hours of αS aggregation (αS; agitation): 15 fold; Turn-on for αS fibrils relative to Aβ1–42 fibrils (Aβ1–42 fibrils): 15 fold; Displacement of probe fluorescence by BF2846 (Site B binder) (αS fibrils [7]): not affected; Displacement of probe fluorescence by Ex6 (Site A binder) (αS fibrils [7]): not affected; Competition with ThT (αS fibrils [7]): competed with the promiscuous binder ThT; Affinity relative to 3c (αS fibrils [8]; Kd ratio 3c/4a): 3.5 times; Kd (αS fibrils [8]): 420 ± 250 nM |
